The list is not random: actives were taken first. Their share in the collection is about 1.8%.
Scp1 inh = Scp-1 (human) phosphatase inhibition. 340,000 tested, 0.88% active. Recombinant Scp1, phosphopeptide, malachite green phosphate absorbance. inhibition, % at 20 µM. Q9GZU7. AID 493091;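 active = inhibition above about 50% at 20 µM, limit read from the data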;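 also: plate controls were DMSO wells with enzyme for no effect and wells lacking enzyme for full effect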
Target sequence (Q9GZU7 76-261 limits assumed): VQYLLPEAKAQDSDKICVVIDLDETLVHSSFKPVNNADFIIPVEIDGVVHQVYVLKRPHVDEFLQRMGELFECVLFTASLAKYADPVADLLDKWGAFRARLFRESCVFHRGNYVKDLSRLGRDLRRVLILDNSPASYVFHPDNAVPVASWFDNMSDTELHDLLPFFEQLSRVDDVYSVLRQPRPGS
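Incubation: 45 min enzyme reaction at room temperature / System: truncated SCP-1 phosphatase (76-261aa) / Reagent: Phospho 17-mer peptide substrate / Buffer or medium: Acidic Tris acetate buffer with magnesium and detergent / Signal: absorbance at 630 nm / Doses: one concentration, 20 µM, with 1.0% DMSO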
SUMO1-SIM PPI = SUMO1-SIM interaction modulation | inhibition, % at 20 µM | AID 602429 | SUMO1 binding to a labelled peptide, TR-FRET, 1 h | P63165 | 360,000 tested, 0.33% active; in the data active = inhibition above about 37%
Target sequence (P63165 whole entry, looked up): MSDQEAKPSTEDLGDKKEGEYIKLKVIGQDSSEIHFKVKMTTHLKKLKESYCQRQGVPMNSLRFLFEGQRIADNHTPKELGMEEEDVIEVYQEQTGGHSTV
STEP inh = STEP (human) phosphatase inhibition | P54829 | recombinant STEP, OMFP fluorogenic substrate, fluorescence | inhibition, % at 20 µM | 360,000 tested, 0.25% active;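 active = inhibition at 20 µM, scaled per plate between control wells, above about 37%, limit read from the data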;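 also: 0% = DMSO with enzyme and substrate and 100% = substrate only without enzyme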
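System: STEP (striatal-enriched tyrosine phosphatase) enzyme, cell-free; medium: Bis-Tris pH 6.0 buffer with DTT, detergent; dosing: 20 µM, 1% DMSO; times: reaction 20 min, ambient temperature; detection: fluorescence, 480/540 nm; read-out basis: normalized % inhibition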
DNMT1 block = inhibitors of human DNMT1; 360,000 tested, 0.83% active; P26358; inhibition (reported as % activation of signal), % at 10 µM; DNMT1 molecular beacon, Hinp1I cleavage, fluorescence; in the data active = inhibition above about 50%
HKDC1 inh = blocks human hexokinase HKDC1 activity | Q2TB90 | 340,000 tested, 0.16% active | inhibition, % at 20 µM | AID 493160 | recombinant HKDC1, G6PDH/diaphorase resazurin coupled fluorescence;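 active = inhibition above about 35% when tested at 20 µM, limit read from the data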;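 also: plate controls were DMSO wells with enzyme for no effect and DMSO wells lacking enzyme for full effect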
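Incubation: 90 min at room temperature in dark / Material: recombinant HKDC1 (HK5) hexokinase enzyme, produced in-house / Quantity: enzyme 5 µg/mL final / Compound: one dose of 20 µM, 1% DMSO / Reagent: glucose and ATP substrates / Buffer or medium: Tris pH 8.0 buffer with MgCl2, Tween-20, BSA, BME / Technique: resorufin fluorescence at 613 nm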
LMPTP inh = LMPTP (human) inhibition; P24666; recombinant LMPTP-A, OMFP fluorogenic substrate, fluorescence intensity; inhibition, % at 20 µM; 360,000 tested, 0.22% active; AID 651560;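 active = compounds that cut the enzyme signal by at least half of the control window in the single-dose screen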;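 also: plate controls were DMSO wells with enzyme plus substrate for no effect and substrate without enzyme for full effect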
Target sequence (P24666 whole entry, looked up): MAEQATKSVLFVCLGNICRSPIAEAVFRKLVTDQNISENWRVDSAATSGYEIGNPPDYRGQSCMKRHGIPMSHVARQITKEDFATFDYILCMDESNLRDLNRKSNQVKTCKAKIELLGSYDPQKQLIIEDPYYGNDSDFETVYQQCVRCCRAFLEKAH
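Assay system: LMPTP-A enzyme. Input: 0.625 nM LMPTP-A final. Probe or stimulus: 400 µM OMFP. Compound dosing: single 20 µM dose. Schedule: 50 min dark incubation at room temperature. Detection: fluorescence intensity of OMFP turnover product. Read-out: percent inhibition versus substrate-only and uninhibited controls. Benchmarks: no-enzyme low control, uninhibited high control.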
Scp-1 conf = Scp-1 (human) inhibition, single-dose confirmed; shares compounds with Scp1 inh; recombinant SCP-1 catalytic domain, phosphate release, malachite green absorbance; inhibition, % at 20 µM; 2,500 tested, 61% active;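 also: plate controls were DMSO with enzyme for no effect and buffer wells lacking enzyme for full effect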
Scp-1 MG ctr = interferes with malachite green readout, flagging false Scp-1 hits; 2,500 tested, under 10 active; Colorimetric interference counterscreen, malachite green absorbance 630 nm; shares compounds with Scp1 inh; AID 540313; apparent inhibition (interference), % at 20 µM;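 also: compounds added after enzyme reaction finished so only phosphate colour detection is probed; plate controls were DMSO wells with completed Scp-1 reaction for no effect and substrate wells lacking enzyme for full effect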
Scp-1 Tm shift = Scp-1 (human) binding by thermal shift | shares compounds with Scp1 inh | Recombinant SCP1, Sypro Orange thermal shift Tm | thermal shift relative to vanadate control, % at 40 µM | 1,500 tested, 25% active;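 active = substances whose mean melting-temperature shift, as a percentage of the reference inhibitor's shift, reaches about 5.3%, limit read from the data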;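 also: 0% = Tm of DMSO wells and 100% = Tm with sodium orthovanadate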
HKDC1 act conf = HKDC1 (human) activation, single-dose confirmed; shares compounds with HKDC1 inh; recombinant HKDC1, G6PDH/diaphorase resazurin fluorescence; active compounds read low; inhibition, % at 20 µM; 740 tested, 14% active;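 active = inhibition at or below a set negative limit, negative inhibition meaning the enzyme was activated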
DNMT1 interf DR = shows spectral interference in the DNMT1 beacon assay; IC50, µM; shares compounds with DNMT1 block; AID 602382; 200 tested, under 10 active; molecular beacon fluorescence, spectral interference counter-screen; call rule not given here
DNMT1 inh conf = DNMT1 inhibition confirmation, single concentration. shares compounds with DNMT1 block. inhibition, % at 10 µM. 2,300 tested, 8% active. DNMT1 molecular beacon HinP1I cleavage, fluorescence;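 active = average inhibition of at least 30% in the single-concentration confirmation test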
DNMT1 interf = beacon fluorescence artifact counter-screen. shares compounds with DNMT1 block. DNMT1 molecular beacon spectral interference counterscreen, fluorescence 485/520. activation (fluorescence interference), % at 10 µM. 2,300 tested, 1% active;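 active = activation of at least 30% at 10 µM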;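 also: DNMT1 catalytic domain with a HinP1I cleavage step and a FAM/dabcyl DNA beacon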
* = called active by the depositor.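 The calls were made as follows, unless noted: active = inhibition of at least 30% at 20 µM; inactive = the rest.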

COc1ccc(C(=O)Nc2cc3c(oc2=O)CCCC3=O)cc1 was read as Scp1 inh 57*, SUMO1-SIM PPI -13, STEP inh 1, DNMT1 block 68*, HKDC1 inh 1, LMPTP inh 1, Scp-1 conf 44*, Scp-1 MG ctr -6, Scp-1 Tm shift -2, DNMT1 inh conf 2 and DNMT1 interf 1.
`COc1ccc(Nc2nc(N)nc(CSC(=S)N3CCCCC3)n2)cc1` gave Scp1 inh -4, SUMO1-SIM PPI 4, STEP inh -1, DNMT1 block -7, HKDC1 inh -2 and LMPTP inh 1.
For Cc1cc(C)c2c(=N)c3ccccc3n(CCCCCCCCn3c4ccccc4c(=N)c4c(C)cc(C)nc43)c2n1 the results were Scp1 inh 59*, SUMO1-SIM PPI 95*, STEP inh 11, DNMT1 block 13, HKDC1 inh 74*, LMPTP inh 87*, Scp-1 conf 5, Scp-1 MG ctr 15 and HKDC1 act conf 23.
Screening COc1ccc([C@H]2CC(=O)C=C(c3ccc(C)c([N+](=O)[O-])c3)C2)cc1 returned Scp1 inh -9, SUMO1-SIM PPI -27, STEP inh 4, DNMT1 block 0, HKDC1 inh 1 and LMPTP inh 4.
Screening COC(=O)c1ccc(C(=O)OC)c(NC(=S)N2CCC(C)CC2)c1 returned Scp1 inh -4, SUMO1-SIM PPI -3, STEP inh 1, DNMT1 block 0, HKDC1 inh 0 and LMPTP inh 0.
For CC(=O)Nc1ccc(S(=O)(=O)N2CCC(NC(=O)C(Cc3ccc(C)cc3)NC(C)=O)CC2)cc1 (stereo not drawn) the results were Scp1 inh 1, SUMO1-SIM PPI -3, STEP inh -2, DNMT1 block 0, HKDC1 inh 1 and LMPTP inh -2.
For C/C(=N\NS(=O)(=O)c1ccc(C)c([N+](=O)[O-])c1)c1cc2ccccc2o1 the results were Scp1 inh 4, SUMO1-SIM PPI -2, STEP inh 0, DNMT1 block 5, HKDC1 inh 2 and LMPTP inh 1.
Screening C=CCOc1ccc(C=NNc2ccc(S(=O)(=O)Nc3ccccc3C(=O)O)cc2[N+](=O)[O-])cc1OC returned Scp1 inh 71*, SUMO1-SIM PPI 69*, STEP inh 100*, DNMT1 block 90*, HKDC1 inh 51*, LMPTP inh 100*, Scp-1 conf 82*, Scp-1 MG ctr -19, Scp-1 Tm shift 15*, HKDC1 act conf -4, DNMT1 interf DR >99, DNMT1 inh conf 110* and DNMT1 interf -12.
`COC(=O)c1ccccc1S(=O)(=O)N1CCC(C(=O)NCc2ccco2)CC1` gave Scp1 inh 7, SUMO1-SIM PPI -4, STEP inh 0, DNMT1 block 2, HKDC1 inh -4 and LMPTP inh -1.

High-throughput results deposited in PubChem by Sanford-Burnham Center for Chemical Genomics.
